Experimental data from ChEMBL document CHEMBL2406947, “Syntheses and evaluation of novel isoliquiritigenin derivatives as potential dual inhibitors for amyloid-beta aggregation and 5-lipoxygenase” (Eur J Med Chem, 2013).
Calls of active or inactive are those of the source. The rule behind the calls is not given here.

Assays:
[1] = Cytotoxicity against human SH-SY5Y cells after 48 hrs by MTT assay; type: cell-based
In short: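 SH-SY5Y cells grown in DMEM with 10% FBS, 1 mM glutamine, penicillin/streptomycin, 5% CO2, 37 °C; seeded 10,000 cells/well, treated after 24 h with 0-100 µM for 48 h; MTT (5 mg/mL stock) added for 4 h, formazan dissolved in DMSO, absorbance at 570 nm.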

[2] = Inhibition of potato 5-LOX using linoleic acid as substrate assessed as hydroperoxides production after 5 mins by enzyme immuno assay; design: species or system Solanum tuberosum
[3] = target: T1, Amyloid-beta precursor protein (Homo sapiens, UniProt P05067); assay: Inhibition of amyloid beta (1-42) self-mediated aggregation (unknown origin) after 5 days by thioflavin T fluorescence method
[4] = target: T1, Amyloid-beta precursor protein; assay: Inhibition of amyloid beta (1 to 42) fibrilation (unknown origin) at 20 uM after 4 days by transmission electron microscopic analysis
In short: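 Aβ(1-42) at 40 µM final in 50 mM phosphate pH 7.4 incubated at 37 °C for 4 days with or without 20 µM compound; samples applied to carbon-coated grids, water-washed, negatively stained 1 min with 2% uranyl acetate, examined by transmission electron microscopy.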

[5] = target: T1, Amyloid-beta precursor protein; assay: Inhibition of amyloid beta (1 to 42) fibrilation (unknown origin) assessed as reduction in […] structure formation at 10 uM after 2 days by CD spectroscopy assay
In short: (§1)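 20 µM Aβ(1-42) incubated with or without 10 µM compound in 50 mM sodium phosphate pH 7.4 at 37 °C for 2 days; CD spectra recorded at 25 °C, 190-260 nm, 1 mm quartz cell, 0.5 nm bandwidth, 10 nm/min; background and compound spectra subtracted.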

[6] = target: T1, Amyloid-beta precursor protein; assay: Inhibition of amyloid beta (1 to 42) fibrilation (unknown origin) assessed as reduction in beta-sheet structure formation at 10 uM after 2 days by CD spectroscopy assay; in short: as §1

T1 sequence (P05067 whole entry): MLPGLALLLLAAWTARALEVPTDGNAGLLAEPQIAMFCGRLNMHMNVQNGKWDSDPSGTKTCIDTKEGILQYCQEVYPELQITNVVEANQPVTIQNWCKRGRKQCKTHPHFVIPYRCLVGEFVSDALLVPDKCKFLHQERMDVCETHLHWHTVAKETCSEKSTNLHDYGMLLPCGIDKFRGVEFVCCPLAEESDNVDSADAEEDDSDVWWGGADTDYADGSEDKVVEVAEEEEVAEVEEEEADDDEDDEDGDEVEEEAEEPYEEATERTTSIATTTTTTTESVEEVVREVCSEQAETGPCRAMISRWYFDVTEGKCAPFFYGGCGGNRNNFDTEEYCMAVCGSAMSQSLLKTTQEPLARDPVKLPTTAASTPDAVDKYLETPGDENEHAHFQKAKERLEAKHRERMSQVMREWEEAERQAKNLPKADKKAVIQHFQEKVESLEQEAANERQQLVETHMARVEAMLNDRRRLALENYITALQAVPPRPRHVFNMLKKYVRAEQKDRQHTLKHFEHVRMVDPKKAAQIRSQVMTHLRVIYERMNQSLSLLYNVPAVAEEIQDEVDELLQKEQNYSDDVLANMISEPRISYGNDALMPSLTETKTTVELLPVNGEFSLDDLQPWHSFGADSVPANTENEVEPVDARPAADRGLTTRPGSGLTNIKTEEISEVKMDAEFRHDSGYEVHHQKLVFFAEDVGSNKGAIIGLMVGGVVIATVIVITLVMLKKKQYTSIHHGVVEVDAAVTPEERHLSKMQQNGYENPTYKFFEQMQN

IC50 [2] [µM] | IC50 [3] [µM] | inhibition [4] | inhibition [5] | inhibition [6] | Structure (SMILES) | IC50 [1] [µM]
16.3 | 8.3 |  |  |  | COc1ccc(C(=O)/C=C/c2ccc(C(=O)Nc3ccc(C)cc3C)cc2)c(O)c1 | > 100
10.5 | 14.6 |  |  |  | COc1ccc(C(=O)/C=C/c2ccc(C(=O)N3CCCC3)cc2)c(O)c1 | > 100
30.3 | 18.5 |  |  |  | COc1ccc(C(=O)/C=C/c2ccc(C(=O)O)cc2)c(O)c1 | > 100
11.4 | 13.3 |  |  |  | COc1ccc(C(=O)/C=C/c2ccc(C(=O)Nc3cc([N+](=O)[O-])ccc3O)cc2)c(O)c1 | > 100
13 | 10.9 |  |  |  | COc1ccc(C(=O)/C=C/c2ccc(OCCCOc3ccccc3)c(OC)c2)c(O)c1 | > 100
14.2 | 19.1 |  |  |  | COc1ccc(C(=O)/C=C/c2ccc(C(=O)NCCc3ccccc3)cc2)c(O)c1 | > 100
18 | 18.9 |  |  |  | COc1ccc(C(=O)/C=C/c2ccc(C(=O)NCc3ccccc3)cc2)c(O)c1 | > 100
12.9 | 19.9 |  |  |  | CCCNC(=O)c1ccc(/C=C/C(=O)c2ccc(OC)cc2O)cc1 | > 100
18.6 | 19.7 |  |  |  | O=C(/C=C/c1ccc(O)cc1)c1ccc(O)cc1O [ISOLIQUIRITIGENIN] | 
6.8 | 5.9 |  |  |  | COc1ccc(C(=O)/C=C/c2ccc(C(=O)N3CCCCC3)cc2)c(O)c1 | > 100
7.9 | 2.2 |  |  |  | COc1ccc(C(=O)/C=C/c2ccc(C(=O)N3CCN(C)CC3)cc2)c(O)c1 | > 100
6.1 | 3.2 | Active | inactive | Active | COc1ccc(C(=O)/C=C/c2ccc(C(=O)N3CCOCC3)cc2)c(O)c1 | > 100
9.7 | 19.1 |  |  |  | CCOCCOc1ccc(/C=C/C(=O)c2ccc(OC)cc2O)cc1 | > 100
11.6 | 12.5 |  |  |  | COc1ccc(C(=O)/C=C/c2cc(Br)c(OCc3ccccc3)c(OC)c2)c(O)c1 | > 100
20.4 | 20.1 |  |  |  | COc1ccc(C(=O)/C=C/c2ccc(C(=O)N(C)c3ccccc3)cc2)c(O)c1 | > 100
15.7 | 15.9 |  |  |  | CCCCCCCCCCCCNC(=O)c1ccc(/C=C/C(=O)c2ccc(OC)cc2O)cc1 | > 100
16.5 | 10.1 |  |  |  | COc1ccc(C(=O)/C=C/c2ccc(C(=O)Nc3ccccc3O)cc2)c(O)c1 | > 100
35.8 | 23.8 |  |  |  | COC(=O)c1ccc(/C=C/C(=O)c2ccc(OC)cc2O)cc1 | > 100
12.4 |  |  |  |  | CC(Cc1ccc(O)c(O)c1)C(C)Cc1ccc(O)c(O)c1 (stereo unspecified) [NORDIHYDROGUAIARETIC ACID] | 
24.9 | 7.3 |  |  |  | COc1ccc(C(=O)/C=C/c2ccc(C(=O)Nc3ccccc3OC)cc2)c(O)c1 | > 100
14.1 | 10.2 |  |  |  | COc1ccc(C(=O)/C=C/c2cc(OC)c(OC)cc2OC)c(O)c1 | > 100
16.8 | 10.5 |  |  |  | CCOCCOc1cccc(/C=C/C(=O)c2ccc(OC)cc2O)c1 | > 100
10.3 | 9.7 |  |  |  | COc1ccc(C(=O)/C=C/c2cc(OC)c(OC)c(OC)c2)c(O)c1 | > 100
10.2 | 7.8 |  |  |  | COc1ccc(C(=O)/C=C/c2ccc(OCc3ccccc3)cc2)c(O)c1 | > 100
22.1 | 17.8 |  |  |  | COc1ccc(C(=O)/C=C/c2ccc(C(=O)NC(C)C)cc2)c(O)c1 | > 100
12.4 | 5.8 |  |  |  | CCOCCCOc1ccc(/C=C/C(=O)c2ccc(OC)cc2O)cc1OC | > 100
15.9 | 8.4 |  |  |  | COc1ccc(/C=C/C(=O)c2ccc(OC)cc2O)cc1 | > 100
